We go through 17 compounds from ChEMBL document CHEMBL4368879, “Crystallographic and SAR analyses reveal the high requirements needed to selectively and potently inhibit SIRT2 deacetylase and decanoylase” (Medchemcomm, 2019).

The target in assay [1] is T1, NAD-dependent protein deacetylase sirtuin-2 (Homo sapiens) (UniProt Q8IXJ6).
T1 sequence (whole entry): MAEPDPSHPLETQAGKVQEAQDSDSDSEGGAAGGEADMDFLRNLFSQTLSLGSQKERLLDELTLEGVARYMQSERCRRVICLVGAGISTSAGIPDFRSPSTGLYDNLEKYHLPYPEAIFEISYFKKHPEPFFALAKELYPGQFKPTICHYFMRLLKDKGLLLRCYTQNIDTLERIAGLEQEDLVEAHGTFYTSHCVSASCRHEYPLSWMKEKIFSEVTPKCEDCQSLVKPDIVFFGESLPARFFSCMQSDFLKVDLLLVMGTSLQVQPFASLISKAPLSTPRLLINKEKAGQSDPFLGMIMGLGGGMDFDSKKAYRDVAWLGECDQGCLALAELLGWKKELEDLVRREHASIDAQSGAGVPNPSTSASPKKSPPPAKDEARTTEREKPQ
The assay is described as follows: Inhibition of recombinant SIRT2 (unknown origin) using RLIK(Ac)AMC as substrate assessed as reduction in deacetylase activity at 10 uM after 2 hrs in presence of NAD+ by fluorescence assay relative to control. The essentials:
(§1)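 Fluorogenic sirtuin assay in 25 mM Tris–HCl pH 8.0, 150 mM NaCl, 10% glycerol. Enzyme at 0.1 μM with 10 μM substrate (RLIK(Ac)AMC or ETDK(Ca)AMC) and 400 μM NAD+, 2 h at 25 °C with shaking. Reaction stopped with a trypsin plus 4 mM nicotinamide solution, then 30 min more at 25 °C. Fluorescence read on a plate reader.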

Assay [2] concerns the target T1, NAD-dependent protein deacetylase sirtuin-2 (Homo sapiens). Put plainly: Inhibition of recombinant SIRT2 (unknown origin) using ETDK(Ca)AMC as substrate assessed as reduction in decanoylase activity at 10 uM after 2 hrs in presence of NAD+ by fluorescence assay relative to control. An outline of the steps: as §1
The target is the same in assay [3]. The assay is described as follows: Inhibition of recombinant SIRT2 (unknown origin) using RLIK(Ac)AMC as substrate assessed as reduction in deacetylase activity at 100 uM after 2 hrs in presence of NAD+ by fluorescence assay relative to control. The essentials:
as §1

Assay [4] has the same target. The assay is described as follows: Inhibition of recombinant SIRT2 (unknown origin) using ETDK(Ca)AMC as substrate assessed as reduction in decanoylase activity at 100 uM after 2 hrs in presence of NAD+ by fluorescence assay relative to control. An outline of the steps:
as §1

The target of assay [5] is NAD-dependent protein deacylase sirtuin-5, mitochondrial (Homo sapiens) (UniProt Q9NXA8). Put plainly: Inhibition of recombinant SIRT5 (unknown origin) using RLIK(Ac)AMC as substrate assessed as reduction in deacetylase activity after 2 hrs in presence of NAD+ by fluorescence assay. The essentials:
as §1

In assay [6] the target is NAD-dependent protein deacylase sirtuin-6 (Homo sapiens) (UniProt Q8N6T7). The assay is described as follows: Inhibition of recombinant SIRT6 (unknown origin) using RLIK(Ac)AMC as substrate assessed as reduction in deacetylase activity after 2 hrs in presence of NAD+ by fluorescence assay. An outline of the steps: as §1
Chain of NAD-dependent protein deacylase sirtuin-6 (Homo sapiens) (Q8N6T7 whole entry): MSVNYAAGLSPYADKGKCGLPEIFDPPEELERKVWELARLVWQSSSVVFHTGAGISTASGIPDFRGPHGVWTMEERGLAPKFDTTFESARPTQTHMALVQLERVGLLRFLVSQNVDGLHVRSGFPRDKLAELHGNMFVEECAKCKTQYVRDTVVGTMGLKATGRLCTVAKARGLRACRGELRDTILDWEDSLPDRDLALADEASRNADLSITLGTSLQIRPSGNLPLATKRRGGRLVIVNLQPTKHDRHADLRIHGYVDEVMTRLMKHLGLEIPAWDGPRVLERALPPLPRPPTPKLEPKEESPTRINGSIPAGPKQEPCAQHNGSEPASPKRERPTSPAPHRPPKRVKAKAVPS
Assay [7] deals with T2, NAD-dependent protein deacetylase sirtuin-2 (Homo sapiens, UniProt Q8IXJ6).
T2 sequence (Q8IXJ6 whole entry): T1 sequence (whole entry)
The assay is described as follows: Inhibition of recombinant SIRT2 (unknown origin) using RLIK(Ac)AMC as substrate assessed as reduction in deacetylase activity after 2 hrs in presence of NAD+ by fluorescence assay. An outline of the steps: as §1

Assay [8] has as its target T3, NAD-dependent protein deacetylase sirtuin-1 (Homo sapiens) (UniProt Q96EB6).
T3 sequence (whole entry): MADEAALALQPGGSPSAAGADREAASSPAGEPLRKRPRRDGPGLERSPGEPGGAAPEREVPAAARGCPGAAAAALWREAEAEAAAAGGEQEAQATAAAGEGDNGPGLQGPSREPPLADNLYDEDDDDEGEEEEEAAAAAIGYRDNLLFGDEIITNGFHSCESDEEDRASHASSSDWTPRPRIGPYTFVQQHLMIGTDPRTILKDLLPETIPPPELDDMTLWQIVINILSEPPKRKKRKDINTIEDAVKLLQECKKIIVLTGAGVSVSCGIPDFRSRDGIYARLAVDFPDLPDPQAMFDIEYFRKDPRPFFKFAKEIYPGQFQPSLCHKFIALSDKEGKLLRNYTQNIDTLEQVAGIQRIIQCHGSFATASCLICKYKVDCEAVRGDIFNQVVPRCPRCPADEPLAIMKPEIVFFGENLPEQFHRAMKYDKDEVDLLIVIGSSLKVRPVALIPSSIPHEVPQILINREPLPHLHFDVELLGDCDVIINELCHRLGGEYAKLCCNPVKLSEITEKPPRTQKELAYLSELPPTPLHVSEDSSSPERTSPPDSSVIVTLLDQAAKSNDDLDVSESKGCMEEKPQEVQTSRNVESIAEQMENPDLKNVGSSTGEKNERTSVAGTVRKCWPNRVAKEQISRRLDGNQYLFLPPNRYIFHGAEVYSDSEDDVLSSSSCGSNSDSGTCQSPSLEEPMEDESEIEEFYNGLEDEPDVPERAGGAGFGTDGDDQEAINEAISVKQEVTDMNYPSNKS
The assay is described as follows: Inhibition of recombinant SIRT1 (unknown origin) using RLIK(Ac)AMC as substrate assessed as reduction in deacetylase activity after 2 hrs in presence of NAD+ by fluorescence assay. An outline of the steps: as §1

In assay [9] the target is T3, NAD-dependent protein deacetylase sirtuin-1 (Homo sapiens). Put plainly: Inhibition of recombinant SIRT1 (unknown origin) using ETDK(Ca)AMC as substrate assessed as reduction in decanoylase activity after 2 hrs in presence of NAD+ by fluorescence assay. The essentials: as §1
Assay [10] has as its target NAD-dependent protein deacylase sirtuin-5, mitochondrial (Homo sapiens) (UniProt Q9NXA8). The assay is described as follows: Inhibition of recombinant SIRT5 (unknown origin) using ETDK(Ca)AMC as substrate assessed as reduction in decanoylase activity after 2 hrs in presence of NAD+ by fluorescence assay. The essentials: as §1
Assay [11] deals with T2, NAD-dependent protein deacetylase sirtuin-2. The assay is described as follows: Inhibition of recombinant SIRT2 (unknown origin) using ETDK(Ca)AMC as substrate assessed as reduction in decanoylase activity after 2 hrs in presence of NAD+ by fluorescence assay. The essentials:
as §1

In assay [12] the target is T4, NAD-dependent protein deacetylase sirtuin-3, mitochondrial (Homo sapiens) (UniProt Q9NTG7).
T4 sequence (whole entry): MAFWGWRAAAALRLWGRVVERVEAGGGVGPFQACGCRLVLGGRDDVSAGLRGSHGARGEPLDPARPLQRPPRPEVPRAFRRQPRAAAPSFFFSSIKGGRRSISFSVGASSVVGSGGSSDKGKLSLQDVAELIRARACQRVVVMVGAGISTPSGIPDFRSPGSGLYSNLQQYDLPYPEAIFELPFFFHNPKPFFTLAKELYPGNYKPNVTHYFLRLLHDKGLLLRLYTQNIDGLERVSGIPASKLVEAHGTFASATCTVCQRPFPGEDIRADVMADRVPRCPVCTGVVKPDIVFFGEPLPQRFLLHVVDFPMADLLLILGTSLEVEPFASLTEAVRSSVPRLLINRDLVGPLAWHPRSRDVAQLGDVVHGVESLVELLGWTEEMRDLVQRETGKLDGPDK
Put plainly: Inhibition of recombinant SIRT3 (unknown origin) using RLIK(Ac)AMC as substrate assessed as reduction in deacetylase activity after 2 hrs in presence of NAD+ by fluorescence assay. An outline of the steps: as §1

Assay [13] concerns the target NAD-dependent protein deacylase sirtuin-6 (Homo sapiens) (UniProt Q8N6T7). The assay is described as follows: Inhibition of recombinant SIRT6 (unknown origin) using ETDK(Ca)AMC as substrate assessed as reduction in decanoylase activity after 2 hrs in presence of NAD+ by fluorescence assay. The essentials: as §1
Assay [14] has as its target T4, NAD-dependent protein deacetylase sirtuin-3, mitochondrial (Homo sapiens). Put plainly: Inhibition of recombinant SIRT3 (unknown origin) using ETDK(Ca)AMC as substrate assessed as reduction in decanoylase activity after 2 hrs in presence of NAD+ by fluorescence assay. The essentials: as §1

Structures are written as SMILES. The source made the active and inactive calls. No cut-off for these calls is given here.

Chain of NAD-dependent protein deacylase sirtuin-5, mitochondrial (Homo sapiens) (Q9NXA8 37-310 limits assumed): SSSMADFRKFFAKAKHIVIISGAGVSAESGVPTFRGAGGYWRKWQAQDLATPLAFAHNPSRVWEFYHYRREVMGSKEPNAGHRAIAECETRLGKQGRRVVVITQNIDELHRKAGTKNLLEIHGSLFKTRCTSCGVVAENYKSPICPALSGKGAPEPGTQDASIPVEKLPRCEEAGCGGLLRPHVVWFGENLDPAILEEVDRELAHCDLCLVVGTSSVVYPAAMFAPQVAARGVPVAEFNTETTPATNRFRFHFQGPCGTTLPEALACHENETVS

As to `Cc1cccc(Sc2ccc(NC(=O)CSc3nc(C)cc(C)n3)cc2)c1`, the inhibition in assay [1] turned out to be 70%; in [2], 54%; in assay [3] it was 76%; in assay [4], 65%.

On to `Cc1cc(C)nc(SCC(=O)Nc2ccc(Sc3cccc(C(F)(F)F)c3)cc2)n1`, for which the inhibition result in assay [5], in [6], in [8], in assay [9], in assay [10] and in [12] was “inactive” throughout. For the same compound, the inhibition result in [13] and in assay [14] was “inactive” each time. For the same compound, the values for the half-inhibitory concentration (IC50) in [7] and in assay [11] were 0.85 µM and 17.6 µM, respectively. Also, the inhibition in [1] was 72%; in assay [2], 72%; in assay [3] it was 82%; in assay [4], 77%.

As for `Cc1cc(C)nc(SCC(=O)Nc2cccc(Sc3ccccc3)c2)n1`, the IC50 in [7] was determined as 6.65 µM; in [11], 62.1 µM. Moreover, the inhibition in assay [1] is 65%; in assay [2], 5%; in assay [3], 73%; in [4] it was 30%.

Take `COc1cccc(Sc2ccc(NC(=O)CSc3nc(C)cc(C)n3)cc2)c1`: the inhibition entry in [5], in assay [6], in [8], in assay [9], in assay [10] and in assay [12] was “inactive” in each case. Besides, the inhibition entry in assay [13] and in assay [14] was “inactive” each time. For the same compound, the IC50 in assay [7] amounted to 0.7 µM; in assay [11], 8.33 µM. For the same compound, the inhibition in assay [1] worked out at 80%; in assay [2], 70%; in assay [3] it was 85%; in assay [4], 80%.

In the case of `Cc1cc(C)nc(SCC(=O)Nc2ccc(Sc3ccc(OC(F)(F)F)cc3)cc2)n1`, the inhibition is 40% in assay [1], 23% in [2], 60% in assay [3] and 63% in assay [4].

`Cc1cc(C)nc(SCC(=O)Nc2cccc(COc3ccccc3)c2)n1`: the inhibition in assay [1] is 53%; in assay [2], 32%; in assay [3] it was 76%.

With `Cc1cc(C)nc(SCC(=O)Nc2ccc(Sc3cccnc3)cc2)n1`, the inhibition in assay [1] was found to be 42%; in [2], 23%; in assay [3] it was 67%; in assay [4], 60%.

`Cc1cc(C)nc(SCC(=O)Nc2ccc(Sc3ccccc3)cc2)n1`: the IC50 in [7] stood at 1.32 µM; in assay [11] it was 11.6 µM. Moreover, the inhibition was 70% in assay [1], 38% in assay [2], 80% in [3] and 53% in assay [4].

Turning to `Cc1cc(C)nc(SCC(=O)Nc2ccc(S(=O)(=O)c3ccccc3)cc2)n1`, the inhibition in assay [1] is 8%; in assay [2], 5%; in assay [3], 50%; in assay [4] it was 18%.

As to `COc1ccc(Sc2ccc(NC(=O)CSc3nc(C)cc(C)n3)cc2)cc1`, the inhibition in assay [1] was 55%; in [2], 20%; in [3] it was 65%; in assay [4], 58%.

For the compound `Cc1cc(C)nc(SCC(=O)Nc2ccc(Sc3cccc4ccccc34)cc2)n1`, the inhibition in [1] turned out to be 42%; in assay [2] it was 42%; in assay [3] it was 53%; in [4] it was 58%.

Regarding `Cc1cc(C)nc(SCC(=O)Nc2ccc(Sc3ccc4ccccc4c3)cc2)n1`, the inhibition in assay [1] worked out at 51%; in [2], 23%; in assay [3], 70%; in assay [4] it was 38%.

With `Cc1cc(C)nc(SCC(=O)Nc2ccc(Sc3ccc(C(F)(F)F)cc3)cc2)n1`, the inhibition in assay [1] turned out to be 28%; in assay [2] it was 18%; in [3], 51%; in assay [4] it was 42%.

As for `Cc1ccc(Sc2ccc(NC(=O)CSc3nc(C)cc(C)n3)cc2)cc1`, the inhibition in assay [1] came to 30%; in assay [2], 10%; in [3] it was 63%; in assay [4] it was 70%.

Regarding `CC(=O)c1ccc(Sc2ccc(NC(=O)CSc3nc(C)cc(C)n3)cc2)cc1`, the inhibition in [1] was determined as 6%; in [2], 8%; in assay [3] it was 5%; in assay [4] it was 35%.

As to `Cc1cc(C)nc(SCC(=O)Nc2ccc(Sc3ccsc3)cc2)n1`, the inhibition was 50% in assay [1], 18% in [2], 62% in [3] and 58% in [4].

As for `Cc1cc(C)nc(SCC(=O)Nc2ccc([S+]([O-])c3ccccc3)cc2)n1` (stereo unspecified), the inhibition was 5% in assay [1], 4% in [2], 40% in assay [3] and 23% in assay [4].
